According to the RNAGym collection of RNA variant scans (doi:10.1126/science.aae0568):
Variants at the floor of the assay were thinned out.

B1: tRNA (parent)
chain: GUUCCGUUGGCGUAAUGGUAACGCGUCUCCCUCCUAAGGAGAAGACUGCGGGUUCGAGUCCCGUACGGAACG

Variants of: B1
Test: yeast fitness relative to wild type (ratio to wild type); higher = fitter; tRNA-Arg(CCU), competitive growth, 37 C, YPD
Outline: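 Amplicons of the tRNA-Arg(CCU) gene were sequenced, 100-nucleotide paired-end, from the start population and from each end population of a pooled yeast competition. The competition, in six parallel replicates, lasted 24 hours in YPD at 37°C. Fitness relative to wild type was calculated from changes in genotype frequencies. Genotypes had to have ≥ 100 starting reads, and estimates < 0.5 were set to 0.5.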

Q: With A15U C24G A42C as the variant, how does the yeast fitness read?
A: ≤ 0.5

Q: Which yeast fitness does the source give for C29U A43U C46A C61G G68A here?
A: 0.567

Q: Which yeast fitness does the source give for G23A C62U here?
A: 0.781

Q: With G50C U59A as the variant, how does the yeast fitness read?
A: 0.703

Q: Which yeast fitness does the source give for U13C A14C U16C U64C A65C here?
A: ≤ 0.5

Q: For G6A G23C G68A, which yeast fitness is on record?
A: ≤ 0.5

Q: For C62G A65U A69U, which yeast fitness is on record?
A: 0.535

Q: Which yeast fitness does the source give for U13C C24G here?
A: 0.672

Q: For A36G G58A C60U, which yeast fitness is on record?
A: ≤ 0.5

Q: Which yeast fitness does the source give for U3A C46U G48A C55U U59A here?
A: ≤ 0.5

Q: Which yeast fitness does the source give for U26C C60A here?
A: 0.572

Q: For U2G C4U C29G, which yeast fitness is on record?
A: ≤ 0.5

Q: With A37C C46U A65C G68A as the variant, how does the yeast fitness read?
A: ≤ 0.5

Q: With C31A G51A as the variant, how does the yeast fitness read?
A: 0.603

Q: Which yeast fitness does the source give for U3G C5U G10A G18C C24U A45C here?
A: 0.553

Q: With G12A C24A A36U A37G C61U G67U as the variant, how does the yeast fitness read?
A: ≤ 0.5

Q: Which yeast fitness does the source give for U7G G18C C31A here?
A: ≤ 0.5

Q: For U7A G23C A45G C60G, which yeast fitness is on record?
A: ≤ 0.5

Q: With A21G U32C C34G as the variant, how does the yeast fitness read?
A: ≤ 0.5

Q: For U28G C33G C49U G68C A69U, which yeast fitness is on record?
A: ≤ 0.5

Q: Which yeast fitness does the source give for U3A C30G A45G C46G G52C G68C here?
A: ≤ 0.5

Q: For G18A G25A, which yeast fitness is on record?
A: 0.665

Q: Which yeast fitness does the source give for U7A C27G C34G U54A here?
A: ≤ 0.5

Q: For C4U G25A A36C A70G, which yeast fitness is on record?
A: ≤ 0.5

Q: Which yeast fitness does the source give for C11G G25A A36U here?
A: 0.615

Q: For C55U G56C, which yeast fitness is on record?
A: 0.593

Q: Which yeast fitness does the source give for U7G C27U A57C A70U here?
A: ≤ 0.5

Q: For C27U A37G A70C, which yeast fitness is on record?
A: 0.562

Q: Which yeast fitness does the source give for U8C U32C C46G G67C here?
A: ≤ 0.5

Q: Which yeast fitness does the source give for A40G C49U U59A here?
A: 0.572

Q: With U2C U8A G38C C60A as the variant, how does the yeast fitness read?
A: ≤ 0.5

Q: Which yeast fitness does the source give for A36G G68C here?
A: 0.779

Q: With C22U G39A C49G as the variant, how does the yeast fitness read?
A: ≤ 0.5

Q: For A15U C27U G48C A70U, which yeast fitness is on record?
A: 0.549

Q: For U28A A42G C60U, which yeast fitness is on record?
A: ≤ 0.5

Q: For U16A A69G, which yeast fitness is on record?
A: 0.853

Q: For C27U A65G G68A, which yeast fitness is on record?
A: 0.563

Q: With U19C U28C G68C as the variant, how does the yeast fitness read?
A: 0.67

Q: With U3A C30U A42G C61U as the variant, how does the yeast fitness read?
A: 0.602

Q: Which yeast fitness does the source give for C24U A65G here?
A: 0.924

Q: For U3C A15U C30U, which yeast fitness is on record?
A: 0.57

Q: For A15U A45C, which yeast fitness is on record?
A: 0.803

Q: For U16G G67U, which yeast fitness is on record?
A: 0.774

Q: Which yeast fitness does the source give for G41C C66G here?
A: 0.594

Q: For U16A G17A A20G C22G C61U G68C, which yeast fitness is on record?
A: 0.559

Q: With C24A C33G C34U G58C C62U as the variant, how does the yeast fitness read?
A: ≤ 0.5

Q: Which yeast fitness does the source give for U47G C62U A65C here?
A: ≤ 0.5

Q: With G6A C46G U64A as the variant, how does the yeast fitness read?
A: 0.667

Q: With A45G C49A C62A as the variant, how does the yeast fitness read?
A: ≤ 0.5

Q: Which yeast fitness does the source give for C29A U35A G56A here?
A: 0.741

Q: With U8A U13A A14C U16C as the variant, how does the yeast fitness read?
A: ≤ 0.5

Q: Which yeast fitness does the source give for G10C U16A C30U U64A here?
A: ≤ 0.5

Q: With C11U U13C C24A U47A as the variant, how does the yeast fitness read?
A: ≤ 0.5

Q: For C11A A21C A43G C60U C62U A70C, which yeast fitness is on record?
A: ≤ 0.5

Q: Which yeast fitness does the source give for U13C U53C here?
A: 0.727

Q: Which yeast fitness does the source give for A20U C34A C55G C66A here?
A: 0.561

Q: Which yeast fitness does the source give for G12A A57C here?
A: 0.618

Q: For G9C G63A C66U, which yeast fitness is on record?
A: ≤ 0.5

Q: Which yeast fitness does the source give for A15C A21C C34U A37U here?
A: ≤ 0.5

Q: Which yeast fitness does the source give for U19A U26C C30A A43C here?
A: ≤ 0.5

Q: For G18C C49G C61G, which yeast fitness is on record?
A: ≤ 0.5

Q: For C5A U16A G39A A45G G50A, which yeast fitness is on record?
A: ≤ 0.5

Q: Which yeast fitness does the source give for U16G C46U A65C here?
A: 1.13

Q: For C27A U35A G48A U59C, which yeast fitness is on record?
A: 0.567

Q: With C4G C24A C46U C60A as the variant, how does the yeast fitness read?
A: 0.521

Q: With U2G G56A as the variant, how does the yeast fitness read?
A: 0.896

Q: Which yeast fitness does the source give for G17C C46G here?
A: 0.747

Q: Which yeast fitness does the source give for C31G G44C U53C A65U A70G here?
A: ≤ 0.5

Q: For A45U U53C, which yeast fitness is on record?
A: 0.793

Q: For A36C A57U C60A, which yeast fitness is on record?
A: ≤ 0.5

Q: With C29G C30U A36C G39A C46G as the variant, how does the yeast fitness read?
A: 0.52

Q: With U7A G25C C27G C31U A45U C62U U64C as the variant, how does the yeast fitness read?
A: ≤ 0.5

Q: Which yeast fitness does the source give for U8A G18A here?
A: 0.578

Q: Which yeast fitness does the source give for C31G C62A here?
A: 0.607

Q: For C27U U32C, which yeast fitness is on record?
A: 0.844

Q: With A42G C55U A65C as the variant, how does the yeast fitness read?
A: 0.535

Q: Which yeast fitness does the source give for A20C A36U U53A here?
A: ≤ 0.5

Q: For C4U C30A C66U, which yeast fitness is on record?
A: 0.82

Q: Which yeast fitness does the source give for A21U U28G C55A G58A here?
A: ≤ 0.5

Q: With U16C C29A C55G A70U as the variant, how does the yeast fitness read?
A: ≤ 0.5

Q: For C27A C46A C66U, which yeast fitness is on record?
A: 0.704

Q: With C30U G38C A65G as the variant, how does the yeast fitness read?
A: 0.53

Q: Which yeast fitness does the source give for A43G U64A A69U here?
A: 0.648

Q: With C4A G23A U53C A57C as the variant, how does the yeast fitness read?
A: ≤ 0.5
